Test results reported in ChEMBL document CHEMBL4334422, “Toxicities and beneficial protection of H2S donors based on nonsteroidal anti-inflammatory drugs” (Medchemcomm, 2019).
Calls of active or inactive are those of the source. The calls are words filed in the database; no cut-off is given here.

Key:
[1] = Toxicity in Wistar kyoto rat assessed as stromal hyperplasia at 10 mg/kg, ip administered for 14 days by TEM assay; format: organism-based; settings: in vivo, 336 h
Summary of the method: (§1)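 After 14 days of daily intraperitoneal dosing at 10 mg/kg in WKY rats, with vehicle controls, liver and kidney were fixed in 4% glutaraldehyde. Ultrastructure was examined by transmission electron microscopy at 6000-, 10000- and 20000-fold magnification.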

[2] = Toxicity in Wistar kyoto rat assessed as abnormal nuclear morphology in liver tissue at 10 mg/kg, ip administered for 14 days by TEM assay; format: organism-based; settings: in vivo, 336 h
Summary of the method: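 WKY rats were given 10 mg·kg⁻¹ intraperitoneally daily for 14 days, with vehicle-treated controls. Liver and kidney were collected and fixed in 4% glutaraldehyde. Tissue was examined after HE staining by light microscopy and by transmission electron microscopy at 6000, 10000 and 20000-fold.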

[3] = Toxicity in Wistar kyoto rat assessed as swollen glomerular endothelial cells at 10 mg/kg, ip administered for 14 days by TEM assay; format: organism-based; settings: in vivo, 336 h; summary of the method: as §1
[4] = Cardiotoxicity in SHR rat assessed as myocardial fibers thickening at 10 mg/kg, ip administered for 14 days by H and E staining based microscopic assay; format: toxicity, organism-based; settings: in vivo, 336 h
Summary of the method: (§2)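 SHRs were given 10 mg·kg⁻¹ intraperitoneally per day for 14 consecutive days, with an ibuprofen comparator and a normal control. Myocardial tissue was then removed. Sections were HE-stained for light microscopy and also examined by transmission electron microscopy at 6000, 10000 and 20000-fold.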

[5] = Toxicity in Wistar kyoto rat assessed as necrosis in renal tubular epithelial cells at 10 mg/kg, ip administered for 14 days by H and E staining based assay; format: organism-based; settings: in vivo, 336 h
Summary of the method: (§3)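 WKY rats were dosed intraperitoneally at 10 mg/kg daily for 14 days, using the 10% 1,3-propanediol vehicle, with a vehicle control group. Liver and kidney were collected and fixed immediately in 4% glutaraldehyde. Sections were stained with haematoxylin and eosin and scored for structural change under light microscopy.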

[6] = Toxicity in Wistar kyoto rat assessed as swollen proximal convoluted tubule cells at 10 mg/kg, ip administered for 14 days by H and E staining based assay; format: organism-based; settings: in vivo, 336 h; summary of the method: as §3
Rattus norvegicus [7] = experiment: Cardioprotective activity in SHR rat assessed as neatly arrange myofibrils at 10 mg/kg, ip administered for 14 days by TEM analysis; format: functional, organism-based; summary of the method: as §2
Rattus norvegicus [8] = experiment: Cardioprotective activity in SHR rat assessed as change in muscle fiber nature at 10 mg/kg, ip administered for 14 days by TEM analysis; format: functional, organism-based; summary of the method: as §2
Rattus norvegicus [9] = experiment: Cardioprotective activity in SHR rat assessed as change in myocardial disk dissociation at 10 mg/kg, ip administered for 14 days by TEM analysis; format: functional, organism-based; summary of the method: as §2

SMILES	Activity [1]	Activity [2]	Activity [3]	Activity [4]	Activity [5]	Activity [6]	Activity (Rattus norvegicus [7])	Activity (Rattus norvegicus [8])	Activity (Rattus norvegicus [9])
CC(C)Cc1ccc(C(C)C(=O)Oc2ccc(C(N)=S)cc2)cc1 (centres undefined)	Toxic	Toxic	Toxic	Active	Toxic	Toxic	–	–	–
CC(=O)Nc1ccc(OC(=O)CCCCC2CCSS2)cc1 (centres undefined)	–	–	–	–	–	–	Active	Active	Active
